Here are results for three compounds from publication PMC7680388 (Cell chemical biology, 2020).

Like-named read-outs stand apart in the source and are kept apart here.

The subject of one data set is MM.1R cells. Nature of the data set: Apoptosis flow cytometry. In kind it is cell-based, Homo sapiens. The method in brief: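 MM.1R cells were treated with test compound (10 μM) or vehicle (0.1% DMSO) for 8, 16 and 24 h. Cells were washed twice in cold DPBS and resuspended in cold Annexin V buffer (HEPES, EDTA, CaCl2) with 5 μg/mL Annexin V-510 and 50 μg/mL PI. They were held 15 min at room temperature in the dark, then run by flow cytometry (violet/blue lasers). Annexin V+/PI− cells were scored apoptotic; three biological replicates.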

A further data set deals with solid tumors. Particulars: ref Huang et al., 2014; cited from earlier work.
In data set [1] the target is T1, Rpn13 (Homo sapiens, UniProt Q16186). Particulars: ref Anchoori et al., 2013; cited from earlier work.
For data set [2], the target named is T1, Rpn13. The note with it: two different cancer cell lines, ref Dickson, et al., submitted, cited from earlier work.
For data set [3], the system named is cancer (in cellulo and in vivo). The note with it: ref Anchoori et al., 2013; cited from earlier work.
For a further data set, the system named is 26S proteasome. Nature of the data set: Deubiquitylase activity of purified 26S proteasome. The format is biochemical, human. The note with it: KDT-11 10 μM; b-AP15 1 μM; 1 nM purified 26S proteasome, 5 mM ATP; biological triplicate; Fig. 2F.

T1 sequence (Q16186 whole entry): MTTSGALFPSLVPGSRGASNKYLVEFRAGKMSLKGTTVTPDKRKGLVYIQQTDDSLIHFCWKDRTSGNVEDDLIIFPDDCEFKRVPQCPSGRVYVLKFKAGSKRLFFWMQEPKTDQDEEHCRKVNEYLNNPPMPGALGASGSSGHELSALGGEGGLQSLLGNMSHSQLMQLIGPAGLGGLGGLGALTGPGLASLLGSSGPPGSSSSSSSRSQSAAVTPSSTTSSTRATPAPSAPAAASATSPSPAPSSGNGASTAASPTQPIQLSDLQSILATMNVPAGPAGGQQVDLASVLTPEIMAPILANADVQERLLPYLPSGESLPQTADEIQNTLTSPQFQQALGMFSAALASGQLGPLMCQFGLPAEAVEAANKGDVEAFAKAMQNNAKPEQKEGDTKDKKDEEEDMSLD

Regarding `CC(C)C[C@H](NC(=O)[C@H](Cc1ccccc1)NC(=O)c1cnccn1)B(O)O` [Bortezomib], the “induction of apoptosis and cell death, Annexin V/PI staining” value in the data set with MM.1R cells (8, 16 and 24 hours) is “induces apoptosis and cell death rapidly”. The “cells both Annexin V- and PI-positive” value in the data set on MM.1R cells (16 hours, KDT-11 10 μM (Fig. 4), Bortezomib Supplementary Figure 4) is listed as “≈ 85%”. Besides, in the data set with solid tumors, the dose-limiting toxicity entry is on record as “dose-limiting toxicity” and the “efficacy as a single agent in solid tumors” value is “unsuccessful as a single agent to treat solid tumors”.
With `Cl.N[C@@H](Cc1ccccc1)C(=O)N1C/C(=C/c2ccc(Cl)c(Cl)c2)C(=O)/C(=C\c2ccc(Cl)c(Cl)c2)C1` [RA190], the “engagement of Rpn13 in vitro” value at Rpn13 [1] was “engages Rpn13 selectively in vitro”. The “engagement of Rpn13 in cellulo” value at Rpn13 [2] was “Rpn13 is not engaged by this compound in cellulo”; at Rpn13 [2] (listed as RA-190), “does not engage Rpn13 in cells”. In addition, the “anti-cancer activity in cellulo and in vivo” value in data set [3] was “displays interesting anti-cancer activity in cellulo and in vivo”.
Take `C=CC(=O)N1C/C(=C\c2ccc([N+](=O)[O-])cc2)C(=O)/C(=C/c2ccc([N+](=O)[O-])cc2)C1` [b-AP15]: the “effect on rate of Ub-AMC hydrolysis by 26S proteasome” value in the data set on 26S proteasome is given as “greater inhibition”.
